Measurements from ChEMBL document CHEMBL4622973, “Discovery of Potent Small-Molecule SIRT6 Activators: Structure-Activity Relationship and Anti-Pancreatic Ductal Adenocarcinoma Activity” (J Med Chem, 2020).
The source made the active and inactive calls. The rule behind the calls is not given here.

Columns and labels:
[1] = molecular target: T1, NAD-dependent protein deacylase sirtuin-6 (Homo sapiens, UniProt Q8N6T7); test: Activation of N-terminal his-tagged human SIRT6 expressed in Escherichia coli M15 [pREP4] assessed as increase in peptide demyristoylation at 100 uM incubated for 120 mins using Ac-EALPKK(Myr)-AMC substrate by FDL assay relative to control
T1 sequence (Q8N6T7 whole entry): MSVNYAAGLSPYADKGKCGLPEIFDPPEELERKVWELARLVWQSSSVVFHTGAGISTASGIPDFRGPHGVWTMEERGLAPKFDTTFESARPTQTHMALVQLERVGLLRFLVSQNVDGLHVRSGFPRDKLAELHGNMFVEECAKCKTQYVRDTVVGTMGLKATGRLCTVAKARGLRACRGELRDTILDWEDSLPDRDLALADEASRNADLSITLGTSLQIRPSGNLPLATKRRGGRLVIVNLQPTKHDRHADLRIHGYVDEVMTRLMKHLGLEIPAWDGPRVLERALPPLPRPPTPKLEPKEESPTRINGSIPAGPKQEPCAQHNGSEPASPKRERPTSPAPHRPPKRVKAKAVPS
In short: (§1)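 Demyristoylation: 1 µM recombinant SIRT6 preincubated with compound for 20 min at 37 °C in 50 mM Tris-HCl pH 8.0, BSA 1 mg/mL, 1 mM DTT, with 10 µM Ac-EALPKK(Myr)-AMC. Started with 1 mM NAD and run 120 min at 37 °C. Developed 120 min at 37 °C with 5 mg/mL trypsin/8 mM nicotinamide. Fluorescence read. Mean ± s.d., triplicate wells, three independent experiments.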

[2] = molecular target: T1, NAD-dependent protein deacylase sirtuin-6; test: Activation of N-terminal his-tagged human SIRT6 expressed in Escherichia coli M15 [pREP4] assessed as increase in peptide demyristoylation incubated for 120 mins using Ac-EALPKK(Myr)-AMC substrate by FDL assay relative to control
In short: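 Demyristoylation: 1 µM recombinant SIRT6 preincubated with compound for 20 min at 37 °C in 50 mM Tris-HCl pH 8.0, BSA 1 mg/mL, 1 mM DTT, with 10 µM Ac-EALPKK(Myr)-AMC. Fluorescence read. Mean ± s.d., triplicate wells, three independent experiments.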

[3] = molecular target: T1, NAD-dependent protein deacylase sirtuin-6; test: Activation of N-terminal his-tagged human SIRT6 expressed in Escherichia coli M15 [pREP4] assessed as increase in peptide demyristoylation at 20 uM incubated for 120 mins using Ac-EALPKK(Myr)-AMC substrate by FDL assay relative to control; in short: as §1
ASPC1 = test: Antiproliferative activity against human AsPC1 cells assessed as reduction in cell viability incubated for 72 hrs by MTT assay; type: functional, cell-based; conditions: ASPC1, 72 h
In short: (§2)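 PDAC cells grown in DMEM or RPMI1640 with 10% FBS and penicillin/streptomycin at 37 °C, 5% CO2. Plated in triplicate, then treated with a concentration series for 72 h. Viability read by MTT. IC50 calculated from dose-response curves.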

PANC-1 [4] = test: Antitumor activity against human PANC1 cells xenografted in BALB/c nude mouse assessed as inhibition of tumor growth at 150 mg/kg/day, po for 30 days relative to control; type: functional; conditions: PANC-1, po, 720 h, read-out: TGI
In short: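 Female BALB/c nude mice, 6-8 weeks old, injected subcutaneously in the right flank with 5×10^6–1×10^7 PANC-1 cells. At 130-150 mm³, mice randomized into 4 groups (n = 6) and dosed orally once daily for 30 days against vehicle. Tumor volume followed over time. Inhibition rate assessed against control.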

BXPC-3 = test: Antiproliferative activity against human BxPC3 cells assessed as reduction in cell viability incubated for 72 hrs by MTT assay; type: functional, cell-based; conditions: BXPC-3, 72 h; in short: as §2
PANC-1 [5] = test: Antiproliferative activity against human PANC1 cells assessed as reduction in cell viability incubated for 72 hrs by MTT assay; type: functional, cell-based; conditions: PANC-1, 72 h; in short: as §2
MIA PaCa-2 = test: Antiproliferative activity against human MIAPaCa2 cells assessed as reduction in cell viability incubated for 72 hrs by MTT assay; type: functional, cell-based; conditions: MIA PaCa-2, 72 h; in short: as §2

Row | Activity [1] | EC1.5 [2] | Activity [3] | Compound | also measured
1 | Active | 27.1 µM | 148% | COc1ccc(-c2cc(C(=O)Nc3ccc(Cl)c(Cl)c3)c3ccccc3n2)cc1OC | –
2 | – | – | – | COC(=O)c1cc(NS(=O)(=O)c2cc(Cl)cc(Cl)c2)ccc1S(=O)(=O)Nc1cc(Br)c(F)cc1C | IC50 (ASPC1): 50.5 µM; inhibition in vivo at 150 mg/kg/day (PANC-1 [4]): 78%; IC50 (BXPC-3): 58 µM; IC50 (PANC-1 [5]): 35.2 µM; IC50 (MIA PaCa-2): 55.6 µM
3 | Active | 228 µM | – | COC(=O)c1c2c(c3ccccc3c1O)OC(C)(C)C=C2 | –
4 | Active | 110 µM | – | COc1ccccc1C(=O)Nc1cc2c(cc1N1CCCCC1)n(C)c(=O)n2C | –
5 | – | 7.44 µM | 327% | COc1ccc(-c2cc(C(=O)Nc3cccc4ccccc34)c3ccccc3n2)cc1OC | –
6 | – | 3.71 µM | 315% | Cc1cc(C)c(NC(=O)c2cc(-c3cc4ccccc4o3)nc3ccccc23)c(C)c1 | –
7 | – | 14.5 µM | 208% | Cc1ccc(CNC(=O)c2cc(-c3cc4ccccc4o3)nc3ccccc23)cc1 | –
8 | Active | 118 µM | – | Cc1cc(Nc2cc(CN3CCOCC3)c3nc(C)c(Cc4ccc(Cl)cc4F)n3n2)n[nH]1 | –
9 | – | 3.11 µM | 430% | O=C(Nc1cc(C(F)(F)F)cc(C(F)(F)F)c1)c1cc(-c2cc3ccccc3o2)nc2ccccc12 | –
10 | – | 14.9 µM | 228% | O=C(Nc1cc(C(F)(F)F)ccc1Cl)c1cc(-c2ccc3c(c2)OCO3)nc2ccccc12 | –
